Test results reported in ChEMBL document CHEMBL1122662, “3-Hydroxy-alpha-methyltyrosine progenitors: synthesis and evaluation of some (2-oxo-1,3-dioxol-4-yl)methyl esters” (J Med Chem, 1984).

Tests used:
Rattus norvegicus [1] = assay: Antihypertensive activity was evaluated in SH rats by measuring initial mean arterial pressure at 0.47 mM/kg dose administered perorally; equivalent to 100 mg/kg of methyldopa; format: functional, Artery; details: route oral
Outline: (§1)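 Unanesthetized male Wistar-Okamoto spontaneously hypertensive rats (290-350 g, 16-24 weeks), six per group, dosed orally at 0.12, 0.24 or 0.47 mmol/kg, equal to 25, 50 or 100 mg/kg methyldopa; doses based on base weight. Arterial pressure recorded continuously by transducer, mean pressure printed every 1/2 h. Initial pressure and maximum fall recorded, mean ± SE.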

Rattus norvegicus [2] = assay: Antihypertensive activity was evaluated in SH rats by measuring imax reduction in mean arterial pressure at 0.12 mM/kg dose administered perorally; equivalent to 25 mg/kg of methyldopa; format: functional, Artery; details: route oral; outline: as §1
[3] = Systemic availability with respect to methyldopa was determined; format: ADME
Outline: (§2)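 Randomized cross-over in four male beagles fasted overnight and 6 h postdose, water ad libitum. Single oral doses equal to 200 mg methyldopa; 100 mg methyldopa iv as reference. Jugular blood through 10 h. Plasma deproteinized with HClO4, internal standard ethyldopa, analyzed by C-18 HPLC with amperometric detection. AUC by trapezoids plus terminal extrapolation. Systemic availability relative to iv by Kwan-Till, constant nonrenal clearance; mean ± SD.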

[4] = Compound was evaluated for its renal clearance after oral administration (200 mg) to Beagle dogs; format: ADME, organism-based, Canis lupus familiaris; details: dog, in vivo, read-out: Renal clearance
Outline: (§3)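 Four male beagles in cross-over, single oral doses equal to 200 mg methyldopa, 100 mg iv reference. Voided urine collected through 48 h, heated with HClO4 (99 °C, 15 min) to hydrolyze conjugates, methyldopa measured by HPLC-amperometry. Urinary recovery as % dose; renal clearance as total urinary recovery divided by plasma AUC; mean ± SD.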

Rattus norvegicus [5] = assay: Antihypertensive activity was evaluated in SH rats by measuring initial mean arterial pressure at 0.24 mM/kg dose administered perorally; equivalent to 50 mg/kg of methyldopa; format: functional, Artery; details: route oral; outline: as §1
[6] = Compound was evaluated for its bioavailability after oral administration (200 mg) to Beagle dogs; format: ADME, organism-based, Canis lupus familiaris; details: dog, in vivo; outline: as §2
Rattus norvegicus [7] = assay: Antihypertensive activity was evaluated in SH rats by measuring initial mean arterial pressure at 0.12 mM/kg dose administered perorally; equivalent to 25 mg/kg of methyldopa; format: functional, Artery; details: route oral; outline: as §1
Rattus norvegicus [8] = assay: Antihypertensive activity was evaluated in SH rats by measuring max reduction in mean arterial pressure at 0.47 mM/kg dose administered perorally; equivalent to 100 mg/kg of methyldopa; format: functional, Artery; details: route oral; outline: as §1
Rattus norvegicus [9] = assay: Antihypertensive activity was evaluated in SH rats by measuring max reduction in mean arterial pressure at 0.24 mM/kg dose administered perorally; equivalent to 50 mg/kg of methyldopa; format: functional, Artery; details: route oral; outline: as §1
[10] = Compound was evaluated for its urinary recovery after oral administration (200 mg) to Beagle dogs; format: ADME, organism-based, Canis lupus familiaris; details: dog, urine, read-out: Activity; outline: as §3
Rattus norvegicus [11] = assay: Antihypertensive activity was evaluated in SH rats by measuring imax reduction in mean arterial pressure at 0.24 mM/kg dose administered perorally; equivalent to 50 mg/kg of methyldopa; format: functional, Artery; details: route oral; outline: as §1
[12] = Compound was evaluated for its renal clearance after intravenous administration (100 mg) to Beagle dogs
[13] = Compound was evaluated for its bioavailability after intravenous administration (100 mg) to Beagle dogs
[14] = Compound was evaluated for its urinary recovery after intravenous administration (100 mg) to Beagle dogs

Activity [3]	CL renal [4]	AUC [6]	dose excreted [10]	Structure (SMILES)	Initial mean arterial pressure (Rattus norvegicus [1])	Max reduction in mean arterial pressure (Rattus norvegicus [2])	Initial mean arterial pressure (Rattus norvegicus [5])	Initial mean arterial pressure (Rattus norvegicus [7])	Max reduction in mean arterial pressure (Rattus norvegicus [8])	Max reduction in mean arterial pressure (Rattus norvegicus [9])	Max reduction in mean arterial pressure (Rattus norvegicus [11])	Renal clearance [12]	AUC [13]	Activity [14]
55.7%	29.3 mL/min	37400 ng·h/mL	31.4%	CC(N)(Cc1ccc(O)c(O)c1)C(=O)OCc1oc(=O)oc1C(C)(C)C (stereo not given)	185 mmHg	24 mmHg	172 mmHg	182 mmHg	93 mmHg	45 mmHg	–	–	–	–
–	–	–	–	CC(OC(=O)C(C)(C)C)OC(=O)C(C)(N)Cc1ccc(O)c(O)c1.Cl (stereo not given)	179 mmHg	23 mmHg	181 mmHg	181 mmHg	83 mmHg	60 mmHg	–	–	–	–
94.2%	29.2 mL/min	61700 ng·h/mL	53.2%	Cc1oc(=O)oc1COC(=O)C(C)(N)Cc1ccc(O)c(O)c1 (stereo not given)	164 mmHg	29 mmHg	172 mmHg	180 mmHg	52 mmHg	38 mmHg	–	–	–	–
92.1%	31.9 mL/min	58300 ng·h/mL	54.2%	C[C@](N)(Cc1ccc(O)c(O)c1)C(=O)O [METHYLDOPA]	–	–	174 mmHg	–	–	–	37 mmHg	31.8 mL/min	32600 ng·h/mL	57.7%
